This is an account of results in ChEMBL document CHEMBL3351268, “Synthesis, biological evaluation, and molecular modeling of new 3-(cyclopentyloxy)-4-methoxybenzaldehyde O-(2-(2,6-dimethylmorpholino)-2-oxoethyl) Oxime (GEBR-7b) related phosphodiesterase 4D (PDE4D) inhibitors” (J Med Chem, 2014).

Active and inactive are the calls of the source. The calls are words filed in the database; no cut-off is given here.

In series [1] the target is T1, 3',5'-cyclic-AMP phosphodiesterase 4D (Homo sapiens, UniProt Q08499). Briefly: Inhibition of PDE4D1 (unknown origin) at 10 uM.
Series [2] has as its target T1, 3',5'-cyclic-AMP phosphodiesterase 4D. Briefly: Inhibition of PDE4D2 (unknown origin) at 10 uM.
For series [3] the target is unchanged. Briefly: Inhibition of recombinant human PDE4D3 expressed in baculoviral system at 10 uM. In outline: (§1)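 Recombinant PDE4 isoform enzyme activity measured with compound at 10 μM, in duplicate; result given as % inhibition relative to control activity. PDE4D3 is recombinant human, expressed in a baculoviral system.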
Series [4] has the same target. Briefly: Inhibition of PDE4D3 (unknown origin) at 10 uM. In outline:
as §1

A short description of series [5]: Cytotoxicity against human HTLA-230 cells at 100 uM after 24 hrs by lactate dehydrogenase release assay. The format is cell-based. As to conditions: htla-230, 24 h. In outline: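 HTLA human neuronal cells exposed 24 h to 100 μM test compound; cytotoxicity read as lactate-dehydrogenase release.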
Series [6] is described as follows: Genotoxicity against human HTLA-230 cells assessed as phosphorylation of histone H2AX at 100 uM after 24 hrs by Western blot analysis. It is filed as toxicity, cell-based. As to conditions: htla-230, 24 h. Background: In western blotting, separated proteins are transferred to a membrane and probed.
For series [7], the target named is 3',5'-cyclic-AMP phosphodiesterase 4A (Homo sapiens) (UniProt P27815). Briefly: Inhibition of PDE4A4 (unknown origin) at 10 uM. The essentials: as §1
In series [8] the target is T1, 3',5'-cyclic-AMP phosphodiesterase 4D. Briefly: Inhibition of recombinant human PDE4D3 expressed in baculoviral system. The essentials:
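Recombinant PDE4 isoform enzyme (PDE4D3: recombinant human, baculoviral expression) tested at five concentrations over 5 × 10−8–10−4 M, in duplicate. IC50 obtained by nonlinear regression of the inhibition curve with Hill equation fitting.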

For series [9], the target named is T2, 3',5'-cyclic-AMP phosphodiesterase 4B (Homo sapiens, UniProt Q07343). Briefly: Inhibition of PDE4B2 (unknown origin) at 10 uM. The essentials:
as §1

In series [10] the target is T2, 3',5'-cyclic-AMP phosphodiesterase 4B. Briefly: Inhibition of PDE4B2 (unknown origin).
Series [11] is filed under the species Homo sapiens. Briefly: Selectivity ratio of IC50 PDE4B2 (unknown origin) for to IC50 for ecombinant human PDE4D3 expressed in baculoviral system.
Series [12] deals with T1, 3',5'-cyclic-AMP phosphodiesterase 4D. Briefly: Inhibition of PDE4D3 in human HTLA230 cells assessed as accumulation of intracellular cAMP pretreated at 100 uM for 10 min before forskolin addition measured after 20 mins by enzyme immunoassay. It is filed as cell-based. In outline: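 cAMP accumulation in HTLA cells treated 30 min with compound. Where indicated, forskolin was added during the last 20 min to raise basal cAMP. Intracellular cAMP measured by cAMP-specific enzymatic immunoassay.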

T1 sequence (Q08499 whole entry): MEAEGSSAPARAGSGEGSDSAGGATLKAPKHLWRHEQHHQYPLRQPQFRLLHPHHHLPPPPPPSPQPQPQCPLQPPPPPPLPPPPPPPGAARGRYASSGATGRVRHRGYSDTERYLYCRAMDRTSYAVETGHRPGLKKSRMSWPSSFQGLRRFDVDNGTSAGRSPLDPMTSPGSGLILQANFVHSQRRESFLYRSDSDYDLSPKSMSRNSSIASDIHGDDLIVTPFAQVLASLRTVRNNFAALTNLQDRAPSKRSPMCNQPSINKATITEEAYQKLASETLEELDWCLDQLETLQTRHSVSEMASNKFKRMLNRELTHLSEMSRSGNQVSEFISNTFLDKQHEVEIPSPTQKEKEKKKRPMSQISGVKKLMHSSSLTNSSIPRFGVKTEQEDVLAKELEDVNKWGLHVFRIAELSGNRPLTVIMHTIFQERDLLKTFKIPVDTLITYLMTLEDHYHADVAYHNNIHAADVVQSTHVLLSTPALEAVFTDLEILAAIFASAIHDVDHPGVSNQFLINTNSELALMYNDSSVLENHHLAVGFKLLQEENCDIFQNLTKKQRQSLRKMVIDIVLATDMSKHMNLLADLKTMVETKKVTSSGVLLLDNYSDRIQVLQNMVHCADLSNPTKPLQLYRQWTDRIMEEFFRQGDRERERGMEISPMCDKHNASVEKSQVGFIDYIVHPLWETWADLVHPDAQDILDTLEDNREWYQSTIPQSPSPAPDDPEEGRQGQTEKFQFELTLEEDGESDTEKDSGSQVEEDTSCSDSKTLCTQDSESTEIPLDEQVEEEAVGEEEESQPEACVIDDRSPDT
Chain of 3',5'-cyclic-AMP phosphodiesterase 4A (Homo sapiens) (P27815 whole entry): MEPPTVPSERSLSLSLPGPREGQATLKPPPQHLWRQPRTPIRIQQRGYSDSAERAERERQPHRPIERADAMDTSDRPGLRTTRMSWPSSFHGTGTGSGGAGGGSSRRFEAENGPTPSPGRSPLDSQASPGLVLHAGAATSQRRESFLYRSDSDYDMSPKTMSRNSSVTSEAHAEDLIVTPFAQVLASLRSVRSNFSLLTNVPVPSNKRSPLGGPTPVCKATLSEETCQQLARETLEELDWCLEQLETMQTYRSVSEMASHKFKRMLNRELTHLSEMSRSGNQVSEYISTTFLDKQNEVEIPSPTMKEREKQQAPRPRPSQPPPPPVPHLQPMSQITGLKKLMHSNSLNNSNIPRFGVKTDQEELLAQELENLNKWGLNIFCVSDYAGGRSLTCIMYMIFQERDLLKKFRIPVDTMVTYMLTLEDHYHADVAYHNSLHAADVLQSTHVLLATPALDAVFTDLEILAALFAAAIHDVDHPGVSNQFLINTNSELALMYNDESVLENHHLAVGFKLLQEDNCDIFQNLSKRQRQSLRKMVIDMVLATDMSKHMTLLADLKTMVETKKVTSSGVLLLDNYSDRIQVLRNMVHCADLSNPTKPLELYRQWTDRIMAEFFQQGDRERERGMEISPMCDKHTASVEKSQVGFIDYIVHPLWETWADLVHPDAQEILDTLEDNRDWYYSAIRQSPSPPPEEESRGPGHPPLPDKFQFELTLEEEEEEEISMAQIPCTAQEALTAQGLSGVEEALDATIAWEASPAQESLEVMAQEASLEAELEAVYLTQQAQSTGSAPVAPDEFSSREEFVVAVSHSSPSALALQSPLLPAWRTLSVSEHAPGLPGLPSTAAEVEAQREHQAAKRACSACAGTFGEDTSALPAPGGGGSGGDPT
T2 sequence (Q07343 whole entry): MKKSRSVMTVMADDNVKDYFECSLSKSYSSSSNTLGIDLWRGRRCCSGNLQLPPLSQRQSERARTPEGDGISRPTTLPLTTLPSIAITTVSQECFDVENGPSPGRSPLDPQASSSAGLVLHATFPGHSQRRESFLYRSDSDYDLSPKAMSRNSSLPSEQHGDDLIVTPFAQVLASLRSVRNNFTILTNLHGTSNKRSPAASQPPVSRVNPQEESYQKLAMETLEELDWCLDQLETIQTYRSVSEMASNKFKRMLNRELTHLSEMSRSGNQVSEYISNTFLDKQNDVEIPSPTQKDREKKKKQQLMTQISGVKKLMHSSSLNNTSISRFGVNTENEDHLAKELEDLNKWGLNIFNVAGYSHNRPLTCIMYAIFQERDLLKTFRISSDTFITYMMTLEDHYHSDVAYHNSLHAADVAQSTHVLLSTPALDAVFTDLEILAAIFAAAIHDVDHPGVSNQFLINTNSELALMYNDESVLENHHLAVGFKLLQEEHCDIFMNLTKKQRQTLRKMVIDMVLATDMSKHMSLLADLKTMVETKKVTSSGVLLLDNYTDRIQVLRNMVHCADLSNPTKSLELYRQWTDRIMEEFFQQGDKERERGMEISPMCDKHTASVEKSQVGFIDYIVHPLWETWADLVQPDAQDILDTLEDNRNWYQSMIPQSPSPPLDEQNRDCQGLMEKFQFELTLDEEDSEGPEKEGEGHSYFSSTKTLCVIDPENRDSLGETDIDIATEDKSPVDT

As usually defined, the inhibition is the relative decrease from the control value, in per cent. As to `COc1ccc(C(=O)NN2CCOCC2)cc1OC1CCCC1`, the inhibition worked out at 49% in series [1], 32% in [2], 32% in [3] and 32% in series [4].
For orientation: IC50 means the point on the concentration scale where inhibition reaches its midpoint. On to `COc1ccc(/C=N/N2CC(C)OC(C)C2)cc1OC1CCCC1` (stereo not given), for which the Activity in series [5] was 0.01%; in [6] it was “Non-toxic”. Also, the inhibition is 68% in series [1]; 29% in series [7]; 53% in series [2]; 47% in [9]; 75% in series [3]; 75% in [4]. Further, the IC50 in [8] turned out to be 1550 nM.
On to `COc1cc([C@@H]2c3cc4c(cc3[C@@H](O[C@@H]3O[C@@H]5CO[C@@H](C)O[C@H]5[C@H](O)[C@H]3O)[C@H]3COC(=O)[C@H]23)OCO4)cc(OC)c1O` [ETOPOSIDE], for which the Activity entry in series [6] is “Toxic”.
In the case of `COc1ccc(/C=N/N2CCOCC2)cc1OC1CCCC1`, the values for the Activity in [5] and in [6] were 0.04% and “Non-toxic”, respectively. In addition, the inhibition amounted to 75% in series [1]; 41% in [7]; 62% in [2]; 62% in series [9]; 83% in series [3]; 83% in [4]. Also, the IC50 in series [10] is 1600 nM; in [8], 660 nM. For the same compound, in series [11], the Ratio IC50 amounted to 2.6.
In the case of `COc1ccc(/C=N/OCC(=O)N2CC(C)OC(C)C2)cc1OC1CCCC1` (stereo not given), the Activity in series [5] is recorded as 0.14%; in series [6], “Non-toxic”.
With `COc1ccc(/C=N/OCC(CN2CCC(OC(C)=O)CC2)OC(C)=O)cc1OC1CCCC1` (stereo not given), in [3], the inhibition was determined as 12%.
The same measure, in the same setting: under `COc1ccc(CCC(=O)N2CCOCC2)cc1OC1CCCC1` stands 7%; under `COc1ccc(CCC(=O)N2CC(C)OC(C)C2)cc1OC1CCCC1` (stereo not given), 10%.
On to `COc1ccc(/C=N/OCC(O)CNN2CC(C)OC(C)C2)cc1OC1CCCC1` (stereo not given), for which the Activity in [5] is 0.75%; in [6], “Non-toxic”. In addition, the inhibition in series [1] turned out to be 65%; in series [7] it was 41%; in [2], 74%; in series [9] it was 51%; in [3], 80%; in [4], 80%. Moreover, the IC50 in series [10] stood at 18000 nM; in series [8] it was 210 nM. In addition, the Ratio IC50 in [11] came to 90.
For `COc1ccc(/C=N/OCCC(=O)N2CC(C)OC(C)C2)cc1OC1CCCC1` (stereo not given), the inhibition in [3] amounted to 24%.
Same read-out and setting: next, `COc1ccc(C(=O)NN2CC(C)OC(C)C2)cc1OC1CCCC1` (stereo not given): 0%.
Turning to `COc1ccc(C(=O)N2CC(C)OC(C)C2)cc1OC1CCCC1` (stereo not given), the inhibition in series [1] was 18%; in series [2] it was 9%; in [3], 31%; in series [4] it was 31%.
On to `COc1ccc(/C=C/C(=O)N2CC(C)OC(C)C2)cc1OC1CCCC1` (stereo not given), for which, in series [3], the inhibition worked out at 16%.
As for `COc1ccc(/C=N/OCC(O)CNN2CCOCC2)cc1OC1CCCC1` (stereo not given), the results for the Activity in series [5] and in series [6] were 0.01% and “Non-toxic”, respectively. Further, the inhibition was 33% in series [7], 34% in series [9], 56% in series [3] and 56% in series [4]. For the same compound, in series [8], the IC50 turned out to be 1260 nM.
As to `COc1ccc(CCC(=O)N2CCC(O)CC2)cc1OC1CCCC1`, the inhibition in [3] was found to be 12%.
As for `COc1ccc(/C=C/C(=O)N2CCC(O)CC2)cc1OC1CCCC1`, the inhibition in series [3] was 22%.
On the same count and under the same terms, next, `COc1ccc(/C=C/C(=O)N2CCOCC2)cc1OC1CCCC1`: 25%; `COc1ccc(C(=O)N2CCOCC2)cc1OC1CCCC1`: 45%.
On to `COc1ccc(/C=N/OCC(O)CN2CCC(O)CC2)cc1OC1CCCC1` (stereo not given), for which the Activity is given as 1.2% in series [5] and “Non-toxic” in series [6]. Further, the inhibition in series [7] was found to be 10%; in series [9] it was 5%; in [3], 65%; in series [4], 65%. In addition, the inhibition entry in [12] was “Active”. For the same compound, in [8], the IC50 came out at 1790 nM.
In the case of `COc1ccc(/C=N/OCCC(=O)N2CCOCC2)cc1OC1CCCC1`, the inhibition in series [3] was determined as 49%.
The same measure, in the same setting: under `COc1ccc(/C=N/OCC(=O)N2CCC(O)CC2)cc1OC1CCCC1` stands 30%; under `COc1ccc(C(=O)N2CCC(O)CC2)cc1OC1CCCC1`, 20%.
